System: MS2 coat protein
Test: apparent Kd, MS2 coat protein; higher = weaker binding; RNA-MaP array
Method in brief: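 Designed RNAs were transcribed in place on an Illumina sequencing chip from sequenced DNA templates. At room temperature and with or without input ligand, they were incubated with fluorescently labeled MS2 coat protein from 1.5 nM to 3 μM, for 0.8–1.5 h at the lowest and 10–20 min at the highest concentrations. Apparent Kd is the median of the binding-curve fits made per cluster, with designs measured on fewer than 10 clusters excluded.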

[1] = designed as: OFF switch for flavin mononucleotide, no ligand
[2] = ligand present: flavin mononucleotide, designed as: OFF switch for flavin mononucleotide
[3] = designed as: ON switch for flavin mononucleotide, no ligand
[4] = ligand present: flavin mononucleotide, designed as: ON switch for flavin mononucleotide
[5] = designed as: ON switch for theophylline, no ligand
[6] = ligand present: theophylline, designed as: ON switch for theophylline
[7] = designed as: ON switch for tryptophan, no ligand
[8] = ligand present: tryptophan, designed as: ON switch for tryptophan
[9] = designed as: OFF switch for tryptophan, no ligand
[10] = ligand present: tryptophan, designed as: OFF switch for tryptophan
[11] = designed as: OFF switch for theophylline, no ligand
[12] = ligand present: theophylline, designed as: OFF switch for theophylline

| Sequence | apparent Kd [1] | apparent Kd [2] | other results |
| --- | --- | --- | --- |
| AUCGGCGCACAGAAGGGACGAUCAAACUGCUGAUCACAUGAGGAUCACCCAUGUUGUUUGGAUAGUCAGGAUAUGUUGACCAUG | 17.6 nM | 16 nM | – |
| AUGAAAAGUACAGGAUAUAUAUAAACACAAAACGGACAUGAGGAUCACCCAUGUUGACGUUGUCAAUAGAAGGGUACCAACACA | – | – | apparent Kd [3]: 26.1 nM; apparent Kd [4]: 10.7 nM |
| AUGUCACAUGAGGAUCACCCAUGUAUGGAUACCAGUUUAGUGAAUAACCCUUGGCAGCCAAGGAUGCGACAGAAAUCCGGAAAAC | – | – | apparent Kd [5]: 21.3 nM; apparent Kd [6]: 21.1 nM |
| AUUGUCAAGUCGGCCGCCACUUCUGCCAUGGCCACCAGUCGACAUGAGGAUCACCCAUGUCUCUUAAGGACCGGGACUUUCAAUU | – | – | apparent Kd [7]: 13.2 nM; apparent Kd [8]: 12.1 nM |
| CAAAAUGCGGCGGCCGCCACUCAGCUCCGUGUGGUUGGUCAUCUUAACAUGAGGAUCACCCAUGUGAGGACCGGGCCAGCGAGUG | – | – | apparent Kd [9]: 13.5 nM; apparent Kd [10]: 13.9 nM |
| CAAAUGUGCACUCGUGAUACAUGAGGAUCACCCAUGUCAACUAAGGAUAUCUGGAAGUCACAUCGAGAGAAGGUAGCGUACCCU | 10.5 nM | 9.44 nM | – |
| CAAGGGAAUACAGGAUAUUGCUGGAGUUGGGCGAGACAUGAGGAUCACCCAUGUUAUGCUAUAGUCAAGAAGGGUAUCUCGAGG | 18.5 nM | 13 nM | – |
| CAUACAUAACAUGAGGAUCACCCAUGUGACUCACUCUGAAAGCAGGAUAUAUUCGGUAAGCUACGAUAGAAGGGCUAUGCGUAA | 42.2 nM | 31.3 nM | – |
| CAUACGCCGCAGAAGGAGUCGAGUCCGUUUCAACUAGGAUAUGCCAGAACAUGAGGAUCACCCAUGUUGCGGGUGCAGCUCAAU | 37.8 nM | 38.9 nM | – |
| CAUGUGUAAGGAUAUGCGUCGAUAUCAACUAACUAUAUGAUGCAGAAGGUACAUGAGGAUCACCCAUGUGAACU | 30.3 nM | 118 nM | – |
| CCAUGAAGCGAGGAUAUUCUCACUGCCAAGUUGGAAGAAGGCGCUACAUGAGGAUCACCCAUGUAGUCAGUCCG | 5.07 nM | 5.32 nM | – |
| CCAUGGAGGACUGAGGAUAUUCGCAUAAGCACAUGAGGAUCACCCAUGUCAGAAAUAAAUCUCUAGAAGAAGGCAGCGCUAAGACA | – | – | apparent Kd [3]: 12.9 nM; apparent Kd [4]: 13.2 nM |
| CCAUGUAAUGUAAGGAUAUUCCAGGUAAUUACUUUGAAGAAGGUACAUGAGGAUCACCCAUGUGGAAACGAAUG | 18.6 nM | 64.5 nM | – |
| CCGCCUCGCGUCAGGAUAUGUAACAAUUGUCAAAUACAGAAGGGACAUGAGGAUCACCCAUGUUUACAUACCAA | 18 nM | 42.2 nM | – |
| CCGCGACAUGAGGAUCACCCAUGUGAUUUGACCUCCGGCACGAGAAGGUUCCGACCAAACGGCCGAAAGGAUAUCGUCCCAGAG | – | – | apparent Kd [3]: 64.1 nM; apparent Kd [4]: 38.6 nM |
| CCUCAACAUGAGGAUCACCCAUGUCAGGAUAUCUAGGAGACAUCACAUGCGUCCGAUGAGAGAAGGGACACAGU | 25.1 nM | 27.5 nM | – |
| CCUCGGCCAUCAGGAUAUCAUUCUCCGAUGCGGAACAUGAGGAUCACCCAUGUUGGGUACCCGUGUGAGAAGGGAUGCGUACGG | 74.3 nM | 62.2 nM | – |
| CCUGGACAUGAGGAUCACCCAUGUGAGGAUACCAGAUAUCCUGAUAUCCCUUGGCAGCCUCAUUACUUCGCAUUACCGAAACUUC | – | – | apparent Kd [5]: 103 nM; apparent Kd [6]: 249 nM |
| CGACAUAACCGAGGAUAUCGCUGACGUAAGCACAUGAGGAUCACCCAUGUGAGUGAGAGUGAGUACGAGAAGGCGGAAUUAAGG | – | – | apparent Kd [3]: 53.3 nM; apparent Kd [4]: 16.5 nM |
| CGCCCGAAAGGAUAUACAUGAGGAUCACCCAUGUUUCUAGCAAAAUGACCCUCAAUUCGUAGAAGGUUCCGAGU | 32.6 nM | 36.1 nM | – |
| CGCGAGACGGCGGCCGCCACUUGUUGUUGGAAACUCGAGUUACAUGAGGAUCACCCAUGUCCUUAAAGGACCGGGCCGUAAGUAA | – | – | apparent Kd [7]: 226 nM; apparent Kd [8]: 164 nM |
| CGGCGCUUAGGAUAUUAGAGAUGCAACAUGAGGAUCACCCAUGUGAUGAGGGUUGGCAGCUAAGAAGGAAGCAUCC | 86 nM | 61.5 nM | – |
| CGGCUCAUAAUGGAUACCAGUCCAGCAUAGAAACCUUGACACAUGAGGAUCACCCAUGUUGACCCUUGGCAGCCAUUGAUCAUAC | – | – | apparent Kd [11]: 22.4 nM; apparent Kd [12]: 133 nM |
| CGGUGACAUGAGGAUCACCCAUGUAAGGAUAUACCGGUUGAAGAUAAUAGCGACGGCGGAAGAAGGUACCUACA | 32 nM | 25.9 nM | – |
| CGUAAACAUGAGGAUCACCCAUGUGAUGAUACCAGCACGAUUAACUGCCCUUGGCAGCAUGUAUUGUACGACUUAUUGCCCAUCG | – | – | apparent Kd [5]: 14.8 nM; apparent Kd [6]: 16.8 nM |
| CGUCUGUGAGGAUAUGGUCGAGGUUGGUGAAUUACUUACAUCCAGAAGGCACAUGAGGAUCACCCAUGUACAUC | 10.5 nM | 13.8 nM | – |
| CUAUGGGAUAAGGAUAUAAUAAUUGAGAAGGAGUUAGAAGGUAUAACAUGAGGAUCACCCAUGUGAGGGCCCUA | 9.22 nM | 9.07 nM | – |

| Sequence | apparent Kd [1] | apparent Kd [2] | other results |
| --- | --- | --- | --- |
| CUCGUACAUGAGGAUCACCCAUGUCAGGAUAUUACUGUCGAGUCCAAAACUAGAAAGGUAAGAAGGGACACAUU | 13.3 nM | 17.8 nM | – |
| CUCUACAUGAGGAUCACCCAUGUAUUAAUACAACUGGGUGCUAGAAGGUGCACUUAAGAAUAGGGCAAGGAUAUAGACCGUUCA | 158 nM | 77.4 nM | – |
| CUCUUGGCCGCAGUACGUUUAUAGACCUAUCGAGGACCGGUACGGCCGCCACUCGGUUAGUCACAUGAGGAUCACCCAUGUGUCC | – | – | apparent Kd [9]: 17.7 nM; apparent Kd [10]: 29.9 nM |
| CUGCAGACCCAGAAGGUUCACAUGAGGAUCACCCAUGUGCCUAUCAAUAAGUAAGGUAAAGGCUGAAAGGAUAUGGGUAAAGGA | – | – | apparent Kd [3]: 10.7 nM; apparent Kd [4]: 8.47 nM |
| CUGCCACGAACGGCCGCCACUUACAUGAGGAUCACCCAUGUGCCUGCGCACAAAGAAUGUCAAGAAAGGACCGGGUUCAAAUAGU | – | – | apparent Kd [9]: 61.3 nM; apparent Kd [10]: 66.8 nM |
| CUGCUCUGUACUGAAGGAGAUACAUGAGGAUCACCCAUGUGCAGAAGGUGCUCAUUAAUAAUCGGCAAGGAUAUGCGGGCUUGA | – | – | apparent Kd [3]: 925 nM; apparent Kd [4]: 390 nM |
| CUUGUACAUGAGGAUCACCCAUGUGUCCGUAUCAAAGGAUAUAGCAUAUUCGCAGUGGUGCUAGAAGGUUGUAUAC | – | – | apparent Kd [3]: 20.9 nM; apparent Kd [4]: 10.5 nM |
| CUUUGUGGCCAAGGAUAUCCUGGCACAGUACAUGAGGAUCACCCAUGUCGAAGACAUGGUCGUACGGAGAAGGUGGGCACCCUC | – | – | apparent Kd [3]: 511 nM |
| GAAAGGUGAGGAUAUACAUGAGGAUCACCCAUGUGUAGAAAUAGAAAGAAAAUCUCAAGUAGAAGGCACAAACA | 11.3 nM | 13.7 nM | – |
| GAAAUACAUGAGGAUCACCCAUGUCAGGAUAUCGGUGAGAAAGAGCAUCUCUGCGGCCCGAGAAGGGACACAGG | 64.5 nM | 51.8 nM | – |
| GACAAAAUGGUAGGAUAUGCUUGGUCUUGAUCAGCAGAAGGACCACAUGAGGAUCACCCAUGUGCAGUGAUUCUGGGAGCUCGC | 55.2 nM | 93.3 nM | – |
| GACAGAAGGUAGAAGGUGGUUCUCCUCACCCACUUUGAGGACAUGAGGAUCACCCAUGUCAAAACCAAGGAUAUACUACGUCGU | – | – | apparent Kd [3]: 89.8 nM; apparent Kd [4]: 18.2 nM |
| GACCAUCACCAGAAGGUCCUCCACCAGCGAGAUCCGACAUGAGGAUCACCCAUGUACUGUGGAUGGAAGGAUAUGGAAGGCUCU | 46.9 nM | 116 nM | – |
| GACGGGCCUAUUGAUACCAGACCUAGUGACAACAUGAGGAUCACCCAUGUGACGGCAAAAGUCCCUUGGCAGCAAGUAGAAAUAA | – | – | apparent Kd [5]: 12.6 nM; apparent Kd [6]: 12.3 nM |
| GAGCGCAGUUUACAACAUACUAACACAGAUACCAGAAAUUUUAUGUUCCCUUGGCAGCUGACAACAUGAGGAUCACCCAUGUGCU | – | – | apparent Kd [11]: 17.1 nM; apparent Kd [12]: 17.7 nM |
| GAUAAAGCAGGAUAUACAUACCGGCCAUGACUAAAAGAAGGACAUGAGGAUCACCCAUGUAGAAGGGCUUAAAA | 15.7 nM | 30.5 nM | – |
| GAUAGGUGAGGAUAUGUGAGUGAUCACAUGAGGAUCACCCAUGUUGACUCAUGUUGGCUUACAGAAGGCACAGGAA | 137 nM | 97.2 nM | – |
| GAUCCGUACCAGACCUUCAAUGGACUCAGUCGAGGACCGGUACGGCCGCCACUCGGAGAAGAACAUGAGGAUCACCCAUGUGAUG | – | – | apparent Kd [9]: 36.3 nM; apparent Kd [10]: 53.8 nM |
| GAUUAAAAGAUAGGAUAUUUUGAAAUCGUCACAUGAGGAUCACCCAUGUAUGGCCUGGGCAAUCAAAAGAAGGAUCUUUCUGAU | 11.2 nM | 6.84 nM | – |
| GAUUGCGGUGUGAGGAUAUCUGUUUAACAAAAGCCAGAGAAGGCACAUGAGGAUCACCCAUGUAGAUGCCGGCC | 8.38 nM | 10.5 nM | – |
| GCAAUUCUUGAGAAGGUCGUAGUGCGCAGACCAAAAGCACAUGAGGAUCACCCAUGUGAUCAAACGAAGGAUAUCACAGUAGAA | 51.9 nM | 49.3 nM | – |
| GCCAAAAUACCCGAUACCAGUAUUAAUAGCACAACCUCACACAUGAGGAUCACCCAUGUAUACCCUUGGCAGCGGCCUAACAUAA | – | – | apparent Kd [11]: 36.9 nM; apparent Kd [12]: 102 nM |
| GCCCUGUGACUAGGAUAUGCCGGGAAACACAUCGCAGAAGGAGUCCACUCAUGUCGACAUGAGGAUCACCCAUGUACCAGGGUU | 40.6 nM | 29.9 nM | – |
| GCCUCGAACUCAGGAUAUCAGAGAGGUUGCCGCUGAGAAGGGAGACAUGAGGAUCACCCAUGUACAGUCAUGACCGUCGAGUUG | – | – | apparent Kd [3]: 65.8 nM; apparent Kd [4]: 84 nM |
| GCGAAGCGAGGAUAUUAAUCCGUACACAUGAGGAUCACCCAUGUGAAUCAAUCAUGUGGUUAAGAAGGCGCGUGGG | 541 nM | 73.2 nM | – |
| GCGUGAGCGACGUGUCUUCCACAUGAGGAUCACCCAUGUCGCAGAAGGACUUGAAUCGUAUUAAAGUAGGAUAUGCGUAGGACG | – | – | apparent Kd [3]: 38.3 nM; apparent Kd [4]: 29 nM |
| GCUAUAUUUGAGAAGGGAGGAUGCUUCACAGAGCUUAGACCAGACAUGAGGAUCACCCAUGUGCCUCAGGAUAUCAAUAUCGAU | – | – | apparent Kd [3]: 27.3 nM; apparent Kd [4]: 8.5 nM |
